Measurements reported in PMC9298202 (Chemmedchem, 2021).

What was measured:
[1] = tested on: Vero cells; test: Cytotoxicity in Vero cells; assay type: cell-based; conditions: Chlorocebus sabaeus, Vero, 72 h, read-out: Vero cells toxicity IC50
In short: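 Vero cells were grown in RPMI + 10% inactivated FBS at 37 °C in humidified 5% CO2. They were resuspended at 1×10^5 cells/mL, cultured 2 days, then given fresh medium with test compound for 72 h. Viability was read by flow cytometry. IC50 was derived by linear regression from Kc values; results average four determinations.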

[2] = tested on: Leishmania braziliensis amastigote forms; test: In vitro activity on amastigote; assay type: cell-based
In short: (§1)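 J774.2 macrophages were infected with promastigotes, which became intracellular amastigotes within 1 day; test compounds were then added. IC50 came from linear regression of Kc values at 1, 10, 25 and 200 µM, averaging four determinations.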

[3] = tested on: Trypanosoma cruzi SN3 amastigote forms; test: Amastigote assay, T. cruzi SN3; assay type: cell-based
In short: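 Vero cells in RPMI + 10% inactivated FBS (37 °C, 5% CO2) were seeded at 1×10^4 cells/well on coverslips for 2 days. They were infected 10:1 with SN3 metacyclic forms, obtained by 12-day culture of epimastigotes at 28 °C in modified Grace's medium (~40% metacyclic). After 24 h, cells were washed and exposed to 6.25–100 µM for 72 h. Giemsa-stained amastigotes were counted; IC50 from four determinations; SI used Vero IC50.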

[4] = tested on: J774.2 macrophages; test: Cytotoxicity in J774.2 macrophages; assay type: cell-based; conditions: Mus musculus, J774.2, 72 h, read-out: Toxicity in macrophages IC50
[5] = tested on: Trypanosoma cruzi SN3 epimastigote forms; test: Epimastigote assay, T. cruzi SN3; assay type: cell-based
In short: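 SN3 epimastigotes (Rhodnius prolixus isolate, Colombia) were grown at 28 °C in Grace's Insect Medium + 10% inactivated FBS. Exponential-phase cells were plated at 5×10^4 parasites/well with test compound in MTL medium at 100, 50, 25, 12,5 and 6,25 µM. Counts after 72 h used a Neubauer chamber. IC50 came from linear regression of Kc values; SI = Vero IC50/epimastigote IC50.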

[6] = tested on: Leishmania infantum promastigote forms; test: In vitro activity on promastigote; assay type: cell-based
[7] = tested on: Leishmania donovani amastigote forms; test: In vitro activity on amastigote; assay type: cell-based
In short: as §1

[8] = tested on: Leishmania donovani promastigote forms; test: In vitro activity on promastigote; assay type: cell-based
In short: (§2)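 Extracellular promastigotes were tested at 1, 10, 25 and 200 µM, and IC50 was derived by linear regression from Kc values, averaging four determinations.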

[9] = tested on: Leishmania infantum amastigote forms; test: In vitro activity on amastigote; assay type: cell-based
[10] = tested on: Trypanosoma cruzi SN3 trypomastigote forms; test: Trypomastigote activity, T. cruzi SN3; assay type: cell-based
[11] = tested on: Leishmania braziliensis promastigote forms; test: In vitro activity on promastigote; assay type: cell-based
In short: as §2

[12] = tested on: Fe-SOD in T. cruzi epimastigotes; test: Fe-SOD inhibition, T. cruzi; assay type: biochemical, Trypanosoma cruzi; conditions: extent reached in the tested concentration range (Figure 9)
In short: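 Promastigotes or T. cruzi epimastigotes were grown in MTL (HBSS + 10% heat-inactivated FBS) at 26 °C to ~1×10^7/mL. Log-phase cells were pelleted and held 24 h at 27 °C to excrete SOD. Filtered supernatant was fractionated with 35% then 85% ammonium sulphate and desalted on Sephadex G-25. Activity was measured as NBT reduction (methionine, riboflavin, Triton X-100) at 560 nm before and after 10 min UV illumination.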

[13] = L. braziliensis, IC50 macrophages toxicity/IC50 activity
[14] = T. cruzi SN3, IC50 Vero cell toxicity/IC50 activity
[15] = L. infantum, IC50 macrophages toxicity/IC50 activity
[16] = L. donovani, IC50 macrophages toxicity/IC50 activity

c1ccc2c(NCCCn3ccnc3)ncnc2c1 [3 b, N ‐[3‐(1H‐imidazol‐1‐yl)propyl]quinazolin‐4‐amine]
IC50 [1]: 121 ± 6.3 µM | Selectivity index Amastigote forms [2, 13]: 7 | IC50 ([2]; Leishmania braziliensis, read-out: Activity IC50 Amastigote forms): 6.6 ± 0.6 µM | Selectivity index Amastigote forms [3, 14]: 50 | IC50 ([3]; Trypanosoma cruzi, read-out: Activity IC50 Amastigote forms): 2.4 µM | IC50 [4]: 45.9 ± 2.8 µM | Selectivity index Epimastigote forms [5, 14]: 13 | IC50 ([5]; Trypanosoma cruzi, read-out: Activity IC50 Epimastigote forms): 9.4 ± 0.7 µM | Selectivity index Promastigote forms [6, 15]: 3 | IC50 ([6]; Leishmania infantum, read-out: Activity IC50 Promastigote forms): 14.7 ± 0.6 µM | Selectivity index Amastigote forms [7, 16]: 17 | IC50 ([7]; Leishmania donovani, read-out: Activity IC50 Amastigote forms): 2.7 ± 0.3 µM | Selectivity index Promastigote forms [8, 16]: 23 | IC50 ([8]; Leishmania donovani, read-out: Activity IC50 Promastigote forms): 2 ± 0.4 µM | Selectivity index Amastigote forms [9, 15]: 4 | IC50 ([9]; Leishmania infantum, read-out: Activity IC50 Amastigote forms): 11.9 ± 0.7 µM | Selectivity index Trypomastigote forms [10, 14]: 93 | IC50 ([10]; Trypanosoma cruzi, read-out: Activity IC50 Trypomastigote forms): 1.3 ± 0.6 µM | Selectivity index Promastigote forms [11, 13]: 6 | IC50 ([11]; Leishmania braziliensis, read-out: Activity IC50 Promastigote forms): 7.6 ± 0.5 µM | extent of inhibition of enzyme activity [12]: approximately 50%
